According to ChEMBL document CHEMBL1152555, “Design, synthesis and cruzain docking of 3-(4-substituted-aryl)-1,2,4-oxadiazole-N-acylhydrazones as anti-Trypanosoma cruzi agents” (Bioorg Med Chem, 2009):

Experiments:
[1] = Cytotoxicity against BALB/c mouse splenocyte assessed as [3H]thymidine incorporation by beta-counting; format: cell-based; settings: splenocytes, read-out: MNCC
Summary of the method: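 Splenocytes from BALB/c mice were plated at 5 × 10⁶ cells per well in DMEM with FCS and gentamycin. Each compound was tested at […], in triplicate, from DMSO stock. Cells were given ³H-thymidine at 1 µCi per well for 24 h at 37 °C and 5% CO₂. Incorporation was compared with untreated wells. The reported value is the highest concentration reducing incorporation by less than 10%.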

[2] = test system: Trypanosoma cruzi; test: Antitrypanosomal activity against Trypanosoma cruzi Y strain
[3] = test system: Trypanosoma cruzi; test: Antitrypanosomal activity against Trypanosoma cruzi trypomastigote Y strain after 24 hrs by trypan blue exclusion assay
[4] = test system: Mus musculus; test: Toxicity in mouse assessed as general toxicity at 100 mg/kg, ip after 72 hrs; format: organism-based; set-up: dose 100 mg/kg, route intraperitoneal; settings: in vivo
Summary of the method: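 Mice received a single intraperitoneal dose of 100 mg/kg. They were watched for 72 h for general toxicity signs, including behavior and feeding, and for survival. Controls received only 100 µL of 30% DMSO:70% H₂O (v/v).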

| SMILES | IC50 [2] [µM] | IC50 ([3]; read-out: IC50) [µM] | IC50 ([3]; read-out: pIC50 (converted)) [µM] | MNTC [1] | Activity [4] |
| --- | --- | --- | --- | --- | --- |
| Cc1ccc(-c2noc(C(=O)N/N=C/c3ccc(O)cc3)n2)cc1 | 47.8 | 17.9 | 17.8 | < 1.1 µg/mL | – |
| CC(=O)Nc1ccc(/C=N/NC(=O)c2nc(-c3ccc(F)cc3)no2)cc1 | > 150 | – | – | 33 µg/mL | – |
| CC(=O)Nc1ccc(/C=N/NC(=O)c2nc(-c3ccccc3)no2)cc1 | 14.2 | 3.6 | 3.63 | 95 µM | Non-toxic |
| COc1ccc(-c2noc(C(=O)N/N=C/c3ccc(O)cc3)n2)cc1 | 13.8 | 32.5 | 32.4 | 85 µM | – |
| O=C(Cn1ccnc1[N+](=O)[O-])NCc1ccccc1 [BENZNIDAZOLE] | – | – | 5.01 | 100 µg/mL | – |
| COc1ccc(-c2noc(C(=O)N/N=C/c3ccc(NC(C)=O)cc3)n2)cc1 | > 150 | – | – | 100 µg/mL | – |
| O=C(N/N=C/c1ccc(O)cc1)c1nc(-c2ccc([N+](=O)[O-])cc2)no1 | 25.2 | 21.3 | 21.4 | < 1.1 µg/mL | – |
| O=C(N/N=C/c1ccc(O)cc1)c1nc(-c2ccc(Br)cc2)no1 | 19.6 | 20.5 | 20.4 | 97 µM | Non-toxic |
| CC(=O)Nc1ccc(/C=N/NC(=O)c2nc(-c3ccc(O)cc3)no2)cc1 | > 150 | – | – | 33 µg/mL | – |
| O=C(N/N=C/c1ccc(O)cc1)c1nc(-c2ccc(F)cc2)no1 | 21 | 16.7 | 16.6 | < 1.1 µg/mL | – |
| O=C(N/N=C/c1ccc(O)cc1)c1nc(-c2ccc(O)cc2)no1 | 127 | 100 | 100 | 100 µg/mL | – |

More lines, main results first:

| IC50 [2] [µM] | IC50 ([3]; read-out: IC50) [µM] | IC50 ([3]; read-out: pIC50 (converted)) [µM] | SMILES | MNTC [1] | Activity [4] |
| --- | --- | --- | --- | --- | --- |
| > 150 | – | – | CC(=O)Nc1ccc(/C=N/NC(=O)c2nc(-c3ccc(Cl)cc3)no2)cc1 | 100 µg/mL | – |
| – | 2.1 | – | CN(C)c1ccc(C(=C2C=CC(=[N+](C)C)C=C2)c2ccc(N(C)C)cc2)cc1 [GENTIAN VIOLET] | < 1 µg/mL | – |
| > 150 | – | – | CC(=O)Nc1ccc(/C=N/NC(=O)c2nc(-c3ccc(Br)cc3)no2)cc1 | 33 µg/mL | – |
| 21.6 | 21.2 | 21.4 | O=C(N/N=C/c1ccc(O)cc1)c1nc(-c2ccc(Cl)cc2)no1 | < 1.1 µg/mL | – |
| 78.3 | 35.7 | 35.5 | O=C(N/N=C/c1ccc(O)cc1)c1nc(-c2ccccc2)no1 | 3.3 µg/mL | – |
| > 150 | – | – | CC(=O)Nc1ccc(/C=N/NC(=O)c2nc(-c3ccc([N+](=O)[O-])cc3)no2)cc1 | 33 µg/mL | – |
| 9.8 | 3.9 | 3.89 | CC(=O)Nc1ccc(/C=N/NC(=O)c2nc(-c3ccc(C)cc3)no2)cc1 | 30 µM | – |
